Data on 4 compounds can be found in PMC6421538 (ACS Medicinal Chemistry Letters, 2019).

Usually clearance stands for the rate of elimination divided by the concentration. One may read the IC50 as the concentration that inhibits the measured activity by half. For orientation: Papp means a coefficient for how fast a substance crosses the barrier.

One data set has as its system total Aβ1–x. Kind of data set: total Aβ1–x formation. Type of data set: cell-based.
The test system of another data set is Aβ1–37 and Aβ1–38. Kind of data set: urea gel Western blotting of Aβ species. Type of data set: cell-based. In general terms: A western blot detects proteins with antibodies after separation by electrophoresis.
Data set [1] deals with T1, CYP3A4 (Homo sapiens, UniProt P08684). Nature of the data set: CYP 3A4 HLM time-dependent inhibition. Type of data set: in vitro ADME.
The next data set concerns the target hERG ion channel (Homo sapiens, UniProt Q12809). Kind of data set: hERG patch-clamp electrophysiology. Type of data set: cell-based.
A further data set in a line: rabbit telemetry study. Type of data set: in vivo.
The nature of data set [2]: 4 day oral dosing study in rats. Type of data set: in vivo.
Data set [3] can be described thus: in vitro biotransformation assays. Type of data set: in vitro ADME.
A further data set has as its system H4-APPsw cells. Kind of data set: Aβ species in cultured H4-APPsw cells by mass spectrometry. Type of data set: cell-based.
A short description of another data set: pharmacokinetics in rat. The settings on record: Sprague-Dawley, in vivo, iv, 2 mg/kg.
The nature of another data set: pharmacokinetics in dog. The following applies: male, beagle, in vivo, iv, 1 mg/kg.
A short description of data set [4]: pharmacokinetics in cynomolgus monkey. The following applies: male, in vivo, iv, 1 mg/kg.
Data set [5] addresses T1, CYP3A4. Nature of the data set: recombinant CYP3A4 inhibition. Type of data set: in vitro ADME. The gist of the method:
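Recombinant human CYP3A4 was incubated with the test compound for 30 min, and an IC50 was determined.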

A further data set is described as follows: Caco-2 permeability. Type of data set: in vitro ADME. The settings on record: human. In general terms: Passage across Caco-2 layers is used to estimate intestinal permeability.
For the next data set, the system named is CYP3A4 mRNA. Kind of data set: CYP3A4 mRNA induction in cryopreserved primary human hepatocytes. The settings on record: 3.3–10 μM. Type of data set: cell-based.
A short description of data set [6]: 2-week oral repeat dose toxicity study in rats. Type of data set: in vivo. In outline:
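Rats received the test compound orally for 2 weeks at 10, 30 and 100 mg/kg in repeat dosing. Endpoints included signs of stress, food consumption, duodenal histology for Notch-related goblet cell metaplasia, and liver for hepatotoxicity and necrosis.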

The nature of the next data set: acute oral dose in dogs. Type of data set: in vivo. In outline:
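Dogs received a single acute oral dose of 300 mg/kg. Bilirubin and other clinical pathology were assessed, and plasma Cmax and AUC were measured. Margins were taken relative to projected human Cmax and AUC at the efficacious clinical dose.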

The nature of data set [7]: projected human PK and dose. The following applies: 110 mg QD, steady state. In outline:
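Human PK was predicted by allometric scaling of rat, dog and cynomolgus monkey PK, then combined with a rat PK/PD indirect response model.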

The nature of data set [8]: hemodynamics in conscious rats. Type of data set: in vivo. The settings on record: any dose studied.
For a further data set, the system named is CYP2C subfamily. Nature of the data set: CYP inhibition in human liver microsomes, CYP2C subfamily. Type of data set: in vitro ADME.
For data set [9], the system named is rest of the CYP isoforms tested (other than the CYP2C subfamily). Nature of the data set: CYP inhibition in human liver microsomes, rest of isoforms. Type of data set: in vitro ADME.
The conditions of data set [10]: cited from earlier work.
The subject of the next data set is Aβ peptide species. The settings on record: intravenous administration; cited from earlier work.
Setting [11] is: single oral doses 10 to 1200 mg, multiweek daily 50 to 200 mg.

Several values for one entry are separate records, joined by “and”; a condition that tells them apart may be missing. Identical values can stand only once. Like-named read-outs stand apart in the source and are kept apart here. Bounds are passed on as bounds.

T1 sequence (P08684 whole entry): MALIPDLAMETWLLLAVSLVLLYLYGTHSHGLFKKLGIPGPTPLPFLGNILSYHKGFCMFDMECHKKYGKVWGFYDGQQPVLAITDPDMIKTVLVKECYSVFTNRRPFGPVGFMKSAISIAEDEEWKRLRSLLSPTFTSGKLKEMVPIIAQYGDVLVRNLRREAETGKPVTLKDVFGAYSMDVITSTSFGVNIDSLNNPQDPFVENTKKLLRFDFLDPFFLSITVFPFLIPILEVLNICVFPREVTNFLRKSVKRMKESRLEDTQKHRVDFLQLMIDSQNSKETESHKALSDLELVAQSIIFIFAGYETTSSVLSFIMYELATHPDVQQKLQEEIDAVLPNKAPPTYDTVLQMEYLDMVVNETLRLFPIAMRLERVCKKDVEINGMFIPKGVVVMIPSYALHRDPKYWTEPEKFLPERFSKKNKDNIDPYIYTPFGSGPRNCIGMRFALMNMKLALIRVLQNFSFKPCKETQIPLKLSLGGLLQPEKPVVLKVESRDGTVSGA
Sequence of hERG ion channel (Q12809 whole entry): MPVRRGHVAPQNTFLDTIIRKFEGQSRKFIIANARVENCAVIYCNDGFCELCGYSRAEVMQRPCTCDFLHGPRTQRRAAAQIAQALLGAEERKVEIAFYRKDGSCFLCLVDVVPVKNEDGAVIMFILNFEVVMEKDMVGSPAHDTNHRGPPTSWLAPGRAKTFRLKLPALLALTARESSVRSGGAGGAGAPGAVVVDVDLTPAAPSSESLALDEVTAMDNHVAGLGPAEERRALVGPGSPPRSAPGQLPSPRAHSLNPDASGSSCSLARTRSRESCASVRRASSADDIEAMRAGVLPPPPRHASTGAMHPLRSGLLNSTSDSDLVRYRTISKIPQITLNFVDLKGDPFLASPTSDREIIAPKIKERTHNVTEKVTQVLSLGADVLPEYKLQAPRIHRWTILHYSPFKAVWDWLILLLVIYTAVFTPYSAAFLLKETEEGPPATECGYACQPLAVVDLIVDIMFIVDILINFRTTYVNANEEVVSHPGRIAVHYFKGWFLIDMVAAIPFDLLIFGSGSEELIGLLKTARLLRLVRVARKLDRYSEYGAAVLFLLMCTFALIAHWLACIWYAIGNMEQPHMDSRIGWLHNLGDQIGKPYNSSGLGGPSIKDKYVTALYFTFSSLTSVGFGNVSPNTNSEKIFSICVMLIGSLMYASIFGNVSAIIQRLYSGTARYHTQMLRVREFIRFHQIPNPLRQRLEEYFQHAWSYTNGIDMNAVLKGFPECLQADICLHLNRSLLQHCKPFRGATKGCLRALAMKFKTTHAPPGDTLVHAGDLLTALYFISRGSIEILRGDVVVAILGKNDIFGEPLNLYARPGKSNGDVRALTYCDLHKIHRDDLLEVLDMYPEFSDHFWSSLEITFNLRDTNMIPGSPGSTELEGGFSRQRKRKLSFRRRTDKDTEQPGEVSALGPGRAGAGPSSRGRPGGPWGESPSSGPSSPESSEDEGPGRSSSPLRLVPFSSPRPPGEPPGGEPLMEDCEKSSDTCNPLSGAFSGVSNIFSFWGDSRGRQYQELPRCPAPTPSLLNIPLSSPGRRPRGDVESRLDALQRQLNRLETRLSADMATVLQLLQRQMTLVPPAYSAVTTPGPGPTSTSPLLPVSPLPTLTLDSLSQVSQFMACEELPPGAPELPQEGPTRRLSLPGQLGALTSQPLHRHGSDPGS

With `CNc1nc(Nc2ccc(-n3cncn3)c(OC)c2)nc(-c2ccccc2)n1` [Compound 1], in the data set with total Aβ1–x, the “effect on total Aβ1–x formation” value was “No effect”. In addition, the “levels of Aβ1–37 and Aβ1–38” value in the data set with Aβ1–37 and Aβ1–38 is listed as “increased levels”.

For the compound `CNc1nc(Cc2ccccc2)nc(Nc2ccc(-n3cnc(C)c3)c(OC)c2)n1` [Compound 2, 6-benzyl-N2-(3-methoxy-4-(4-methyl-1H-imidazol-1-yl)phenyl)-N4-methyl-1,3,5-triazine-2,4-diamine], the CYP3A4 inhibition entry on CYP3A4 [1] (in words) was “potent and time-dependent CYP3A4 inhibition”. At hERG ion channel (in words), the hERG inhibition result is “potent hERG inhibition”.

In the case of `CNc1nc(Nc2ccc(-n3cnc(Cl)c3)c(OC)c2)nc2c1CC[C@H]2c1ccccc1` [Compound 3], in the data set “rabbit telemetry study” (rabbit telemetry), the “safety margin vs the hERG NOAEL” value worked out at 40 fold. Further, the tissue examination finding result in [2] (4 days oral, 10, 30, and 100 mg/kg) is on record as “hepatocellular necrosis at all doses studied”. Also, the plasma bilirubin finding result in data set [2] (4 days oral, all doses, visibly yellow plasma) is recorded as “increase in unconjugated bilirubin”. Further, the metabolism entry in data set [3] was “confined to N-demethylation and monohydroxylation of the D-ring”.

In the case of `CNc1nc(Nc2ccc(-n3cnc(C)n3)c(OC)c2)nc2c1CC[C@H]2c1ccc(F)cc1` [Compound 4, (S)-7-(4-fluorophenyl)-N^2-(3-methoxy-4-(3-methyl-1H-1,2,4-triazol-1-yl)phenyl)-N^4-methyl-6,7-dihydro-5H-cyclopenta[d]pyrimidine-2,4-diamine], in the data set on total Aβ1–x (concentrations up to 10 μM, Aβ1–x ELISA, H4-APPsw cells), the “total Aβ1–x” value is listed as “unchanged”. The “change in Aβ1–37 and Aβ1–38” value in the data set on H4-APPsw cells is on record as “corresponding increase”. The “change in Aβ1–42 and Aβ1–40” value in the data set with H4-APPsw cells was “large decrease”. Moreover, the clearance at 24 h in “pharmacokinetics in rat” was 11.2 ± 0.4 mL/min/kg; in “pharmacokinetics in dog” it was 12.5 ± 1.2 mL/min/kg; in data set [4] it was 31.3 ± 9.5 mL/min/kg. Further, the “CYP 3A4 HLM time-dependent inhib. KI” value at CYP3A4 [1] (HLM) was 82.5 µM and 83 µM. For the same compound, the values for the IC50 (on CYP3A4 [5]; in data set [9]) were 0.51 µM and over 17 µM, respectively. In addition, the “fold less potent at hERG than compound 3” value on hERG ion channel amounted to 6 fold. The Papp in the data set “Caco-2 permeability” is 3.5 ×10⁻⁶ cm/s. Further, the AMES result in the data set “AMES” is given as “negative”. The “elevation of CYP3A4 mRNA” value with CYP3A4 mRNA is 36–43%. Further, the “change in QTcf” value in “rabbit telemetry study” (unconscious rabbits, 3 mg/kg) is reported as “no change”. In “rabbit telemetry study” (unconscious rabbits, 10 mg/kg), this compound gave an exposure of 50 µM. Also, in “rabbit telemetry study” (unconscious rabbits, doses of 10 mg/kg and higher), the hemodynamic effects result was “increased blood pressure and decreased heart rate”. For the same compound, the “Notch-related goblet cell metaplasia in the duodenum” value in data set [6] (2-week oral) is reported as “no Notch-related goblet cell metaplasia”. For the same compound, in data set [6] (2-week oral), the bilirubin finding result is “minimal, nontoxicologically significant bilirubin elevation”. The hepatotoxicity or necrosis result in data set [6] (2-week oral) is on record as “no hepatotoxicity or necrosis was observed”. Besides, the tolerability result in data set [6] (2-week oral, 10, 30, and 100 mg/kg) was “well tolerated”; in the data set “acute oral dose in dogs” (acute oral dose of 300 mg/kg), “tolerated with no significant changes in bilirubin levels or other clinical pathological assessments”; in data set [10] (dosed acutely) it was “well tolerated”. Besides, in data set [6] (2-week, 100 mg/kg oral), the “findings in high dose group” value is “stress and reduced food consumption effects”. Further, the “margin over the projected human efficacious exposure at the NOAEL” value in data set [6] (2-week, NOAEL 30 mg/kg, vs 4 μM·h) is listed as 48 fold. In “acute oral dose in dogs” (300 mg/kg), the “margin in Cmax to the projected efficacious clinical dose” value turned out to be 43 fold. Moreover, in [7], the “projected human brain Aβ1–42 reduction” value is 31%. Also, the “hemodynamic effects (blood pressure, heart rate)” value in data set [8] is recorded as “not seen”. The “CYP2C subfamily IC50s” value with CYP2C subfamily was “single digit micromolar”. Further, the ALT finding entry in [10] (200 mg for 24 days) is listed as “ALT elevations were observed”. In addition, the “Aβ1–37 and Aβ1–38 in plasma and CSF” value in data set [10] (setting [11]) is “dose-dependent increase”. In addition, the “Aβ1–42 and Aβ1–40 in plasma and CSF” value in data set [10] (setting [11]) is reported as “decrease”. Moreover, in data set [10] (setting [11]), the “total Aβ1–x in plasma and CSF” value is given as “no change”. For the same compound, the “distribution among Aβ peptide species in rat brain and CSF” value with Aβ peptide species is reported as “same distribution among Aβ peptide species was recapitulated”.
